Assays:
[1] = target: Ribosomal protein S6 kinase beta-1 (Homo sapiens, UniProt P23443); assay: Inhibition of P70S6K in human HeLa cells lysate at 2 uM pre incubated for 15 mins followed by ATP acyl phosphate probe addition and measured after 10 mins by LC-MS/MS analysis relative to control; assay type: subcellular; conditions: time 25.0 min
[2] = target: Mitogen-activated protein kinase kinase kinase 1 (Homo sapiens, UniProt Q13233); assay: Inhibition of MAP3K1 in human HeLa cells lysate pre incubated for 15 mins followed by ADP acyl phosphate probe addition and measured after 10 mins by LC-MS/MS analysis; assay type: subcellular
[3] = Inhibition of SRPK1/2 in human HeLa cells lysate at 2 uM pre incubated for 15 mins followed by ADP acyl phosphate probe addition and measured after 10 mins by LC-MS/MS analysis relative to control; conditions: 25 min, condition cancer
[4] = target: Serine/threonine-protein kinase MRCK beta (Homo sapiens, UniProt Q9Y5S2); assay: Inhibition of MRCKB in human HeLa cells lysate at 50 uM pre incubated for 15 mins followed by ATP acyl phosphate probe addition and measured after 10 mins by LC-MS/MS analysis relative to control; assay type: subcellular; conditions: time 25.0 min
Sequence of Serine/threonine-protein kinase MRCK beta (Q9Y5S2 whole entry): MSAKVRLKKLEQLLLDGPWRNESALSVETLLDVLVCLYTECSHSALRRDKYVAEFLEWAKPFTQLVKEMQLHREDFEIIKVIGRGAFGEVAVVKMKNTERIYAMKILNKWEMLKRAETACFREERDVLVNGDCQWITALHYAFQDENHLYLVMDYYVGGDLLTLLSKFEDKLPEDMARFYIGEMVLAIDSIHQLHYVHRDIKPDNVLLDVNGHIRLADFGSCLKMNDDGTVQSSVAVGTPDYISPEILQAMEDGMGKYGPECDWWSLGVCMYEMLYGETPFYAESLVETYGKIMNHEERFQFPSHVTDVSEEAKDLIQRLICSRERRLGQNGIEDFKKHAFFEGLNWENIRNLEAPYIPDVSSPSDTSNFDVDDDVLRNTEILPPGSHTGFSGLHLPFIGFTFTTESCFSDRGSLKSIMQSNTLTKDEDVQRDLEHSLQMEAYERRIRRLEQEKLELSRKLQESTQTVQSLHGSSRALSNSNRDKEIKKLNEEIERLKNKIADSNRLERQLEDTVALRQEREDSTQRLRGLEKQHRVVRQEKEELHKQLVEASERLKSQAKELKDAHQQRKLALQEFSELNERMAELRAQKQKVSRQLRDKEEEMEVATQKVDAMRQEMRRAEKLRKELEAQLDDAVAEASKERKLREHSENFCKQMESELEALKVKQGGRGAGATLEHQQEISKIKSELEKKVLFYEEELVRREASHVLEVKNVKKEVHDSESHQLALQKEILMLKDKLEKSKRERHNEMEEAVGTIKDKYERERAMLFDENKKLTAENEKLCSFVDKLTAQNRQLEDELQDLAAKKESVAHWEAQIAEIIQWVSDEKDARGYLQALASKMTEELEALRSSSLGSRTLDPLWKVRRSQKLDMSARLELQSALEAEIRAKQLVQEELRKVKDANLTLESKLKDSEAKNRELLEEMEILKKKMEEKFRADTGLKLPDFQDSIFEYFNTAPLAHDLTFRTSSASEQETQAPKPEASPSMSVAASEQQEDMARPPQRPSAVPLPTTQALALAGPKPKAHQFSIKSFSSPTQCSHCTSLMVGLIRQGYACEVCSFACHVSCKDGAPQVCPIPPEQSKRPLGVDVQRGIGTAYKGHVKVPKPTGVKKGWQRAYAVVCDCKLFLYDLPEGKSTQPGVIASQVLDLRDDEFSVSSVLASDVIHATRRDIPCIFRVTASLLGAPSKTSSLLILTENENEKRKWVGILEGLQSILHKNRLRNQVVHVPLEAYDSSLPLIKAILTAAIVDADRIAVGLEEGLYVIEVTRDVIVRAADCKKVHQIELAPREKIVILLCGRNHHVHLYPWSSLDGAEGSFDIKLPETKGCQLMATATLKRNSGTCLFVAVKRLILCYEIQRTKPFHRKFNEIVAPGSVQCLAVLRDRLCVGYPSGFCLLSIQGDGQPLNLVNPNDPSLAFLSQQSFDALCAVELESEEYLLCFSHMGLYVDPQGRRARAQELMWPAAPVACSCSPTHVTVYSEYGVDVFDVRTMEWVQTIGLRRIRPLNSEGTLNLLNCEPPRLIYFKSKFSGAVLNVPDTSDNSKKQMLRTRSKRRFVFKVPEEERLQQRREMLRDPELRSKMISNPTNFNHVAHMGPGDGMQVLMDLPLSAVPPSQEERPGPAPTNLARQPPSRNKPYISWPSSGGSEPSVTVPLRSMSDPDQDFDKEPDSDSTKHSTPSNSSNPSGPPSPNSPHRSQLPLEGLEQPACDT

[5] = Inhibition of MSK1/2 domain 1 in human HeLa cells lysate at 2 uM pre incubated for 15 mins followed by ATP acyl phosphate probe addition and measured after 10 mins by LC-MS/MS analysis relative to control; conditions: 25 min, condition cancer
[6] = Inhibition of NEK6/7 in human HeLa cells lysate pre incubated for 15 mins followed by ADP acyl phosphate probe addition and measured after 10 mins by LC-MS/MS analysis; assay type: subcellular
[7] = Inhibition of SRC/FYN/YES in human HeLa cells lysate at 10 uM pre incubated for 15 mins followed by ATP acyl phosphate probe addition and measured after 10 mins by LC-MS/MS analysis relative to control; conditions: 25 min, condition cancer
[8] = Inhibition of SRC/FYN/YES in human HeLa cells lysate at 2 uM pre incubated for 15 mins followed by ATP acyl phosphate probe addition and measured after 10 mins by LC-MS/MS analysis relative to control; conditions: 25 min, condition cancer
[9] = Inhibition of MAP3K2/3 in human HeLa cells lysate at 50 uM pre incubated for 15 mins followed by ATP acyl phosphate probe addition and measured after 10 mins by LC-MS/MS analysis relative to control; conditions: 25 min, condition cancer
[10] = target: Epidermal growth factor receptor (Homo sapiens, UniProt P00533); assay: Inhibition of EGFR in human HeLa cells lysate pre incubated for 15 mins followed by ADP acyl phosphate probe addition and measured after 10 mins by LC-MS/MS analysis; assay type: subcellular
[11] = target: Casein kinase I isoform alpha (Homo sapiens, UniProt P48729); assay: Inhibition of CK1alpha in human HeLa cells lysate pre incubated for 15 mins followed by ATP acyl phosphate probe addition and measured after 10 mins by LC-MS/MS analysis; assay type: subcellular
Sequence of Casein kinase I isoform alpha (P48729 whole entry, canonical isoform): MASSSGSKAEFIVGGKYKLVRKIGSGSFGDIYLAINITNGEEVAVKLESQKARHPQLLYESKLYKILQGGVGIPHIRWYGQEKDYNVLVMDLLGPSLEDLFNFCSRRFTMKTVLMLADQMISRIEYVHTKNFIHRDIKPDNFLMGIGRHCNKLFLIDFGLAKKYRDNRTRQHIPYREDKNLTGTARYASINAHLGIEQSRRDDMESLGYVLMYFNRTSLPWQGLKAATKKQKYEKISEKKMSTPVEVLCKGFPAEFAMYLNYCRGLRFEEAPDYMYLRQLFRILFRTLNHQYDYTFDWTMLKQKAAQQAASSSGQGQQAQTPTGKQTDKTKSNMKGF

[12] = Inhibition of PCTAIRE2/ICK in human HeLa cells lysate at 10 uM pre incubated for 15 mins followed by ADP acyl phosphate probe addition and measured after 10 mins by LC-MS/MS analysis relative to control; conditions: 25 min, condition cancer
[13] = target: DNA-dependent protein kinase catalytic subunit (Homo sapiens, UniProt P78527); assay: Inhibition of PRKDC in human HeLa cells lysate pre incubated for 15 mins followed by ATP acyl phosphate probe addition and measured after 10 mins by LC-MS/MS analysis; assay type: subcellular
Activated CDC42 kinase 1 = Activated CDC42 kinase 1 (Homo sapiens, UniProt Q07912); assay: Inhibition of ACK1 in human HeLa cells lysate at 2 uM pre incubated for 15 mins followed by ADP acyl phosphate probe addition and measured after 10 mins by LC-MS/MS analysis relative to control; assay type: subcellular; conditions: time 25.0 min
Procedure, shortened: (§1)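 HeLa cell lysates (5 mg/mL total protein) were preincubated with inhibitor at 0, 0.8, 2, 10 or 50 μM for 15 min. ATP or ADP acylphosphate probe was then added (5 μM final) for 10 min, and reactions were stopped with urea. Up to four fragment ions per kinase probe-peptide were quantified by targeted MS. % inhibition was taken relative to untreated lysate. Run in duplicate.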

[14] = Inhibition of HGK/MINK/TNIK in human HeLa cells lysate pre incubated for 15 mins followed by ADP acyl phosphate probe addition and measured after 10 mins by LC-MS/MS analysis; assay type: subcellular
[15] = target: p38 delta/gamma (Homo sapiens) (UniProt O15264+P53778); assay: Inhibition of p38d/p38g in human HeLa cells lysate at 50 uM pre incubated for 15 mins followed by ATP acyl phosphate probe addition and measured after 10 mins by LC-MS/MS analysis relative to control; assay type: subcellular; conditions: time 25.0 min
[16] = target: Phosphatidylinositol 4-kinase alpha (Homo sapiens, UniProt P42356); assay: Inhibition of PIK4CA in human HeLa cells lysate pre incubated for 15 mins followed by ATP acyl phosphate probe addition and measured after 10 mins by LC-MS/MS analysis; assay type: subcellular
Sequence of Phosphatidylinositol 4-kinase alpha (P42356 whole entry): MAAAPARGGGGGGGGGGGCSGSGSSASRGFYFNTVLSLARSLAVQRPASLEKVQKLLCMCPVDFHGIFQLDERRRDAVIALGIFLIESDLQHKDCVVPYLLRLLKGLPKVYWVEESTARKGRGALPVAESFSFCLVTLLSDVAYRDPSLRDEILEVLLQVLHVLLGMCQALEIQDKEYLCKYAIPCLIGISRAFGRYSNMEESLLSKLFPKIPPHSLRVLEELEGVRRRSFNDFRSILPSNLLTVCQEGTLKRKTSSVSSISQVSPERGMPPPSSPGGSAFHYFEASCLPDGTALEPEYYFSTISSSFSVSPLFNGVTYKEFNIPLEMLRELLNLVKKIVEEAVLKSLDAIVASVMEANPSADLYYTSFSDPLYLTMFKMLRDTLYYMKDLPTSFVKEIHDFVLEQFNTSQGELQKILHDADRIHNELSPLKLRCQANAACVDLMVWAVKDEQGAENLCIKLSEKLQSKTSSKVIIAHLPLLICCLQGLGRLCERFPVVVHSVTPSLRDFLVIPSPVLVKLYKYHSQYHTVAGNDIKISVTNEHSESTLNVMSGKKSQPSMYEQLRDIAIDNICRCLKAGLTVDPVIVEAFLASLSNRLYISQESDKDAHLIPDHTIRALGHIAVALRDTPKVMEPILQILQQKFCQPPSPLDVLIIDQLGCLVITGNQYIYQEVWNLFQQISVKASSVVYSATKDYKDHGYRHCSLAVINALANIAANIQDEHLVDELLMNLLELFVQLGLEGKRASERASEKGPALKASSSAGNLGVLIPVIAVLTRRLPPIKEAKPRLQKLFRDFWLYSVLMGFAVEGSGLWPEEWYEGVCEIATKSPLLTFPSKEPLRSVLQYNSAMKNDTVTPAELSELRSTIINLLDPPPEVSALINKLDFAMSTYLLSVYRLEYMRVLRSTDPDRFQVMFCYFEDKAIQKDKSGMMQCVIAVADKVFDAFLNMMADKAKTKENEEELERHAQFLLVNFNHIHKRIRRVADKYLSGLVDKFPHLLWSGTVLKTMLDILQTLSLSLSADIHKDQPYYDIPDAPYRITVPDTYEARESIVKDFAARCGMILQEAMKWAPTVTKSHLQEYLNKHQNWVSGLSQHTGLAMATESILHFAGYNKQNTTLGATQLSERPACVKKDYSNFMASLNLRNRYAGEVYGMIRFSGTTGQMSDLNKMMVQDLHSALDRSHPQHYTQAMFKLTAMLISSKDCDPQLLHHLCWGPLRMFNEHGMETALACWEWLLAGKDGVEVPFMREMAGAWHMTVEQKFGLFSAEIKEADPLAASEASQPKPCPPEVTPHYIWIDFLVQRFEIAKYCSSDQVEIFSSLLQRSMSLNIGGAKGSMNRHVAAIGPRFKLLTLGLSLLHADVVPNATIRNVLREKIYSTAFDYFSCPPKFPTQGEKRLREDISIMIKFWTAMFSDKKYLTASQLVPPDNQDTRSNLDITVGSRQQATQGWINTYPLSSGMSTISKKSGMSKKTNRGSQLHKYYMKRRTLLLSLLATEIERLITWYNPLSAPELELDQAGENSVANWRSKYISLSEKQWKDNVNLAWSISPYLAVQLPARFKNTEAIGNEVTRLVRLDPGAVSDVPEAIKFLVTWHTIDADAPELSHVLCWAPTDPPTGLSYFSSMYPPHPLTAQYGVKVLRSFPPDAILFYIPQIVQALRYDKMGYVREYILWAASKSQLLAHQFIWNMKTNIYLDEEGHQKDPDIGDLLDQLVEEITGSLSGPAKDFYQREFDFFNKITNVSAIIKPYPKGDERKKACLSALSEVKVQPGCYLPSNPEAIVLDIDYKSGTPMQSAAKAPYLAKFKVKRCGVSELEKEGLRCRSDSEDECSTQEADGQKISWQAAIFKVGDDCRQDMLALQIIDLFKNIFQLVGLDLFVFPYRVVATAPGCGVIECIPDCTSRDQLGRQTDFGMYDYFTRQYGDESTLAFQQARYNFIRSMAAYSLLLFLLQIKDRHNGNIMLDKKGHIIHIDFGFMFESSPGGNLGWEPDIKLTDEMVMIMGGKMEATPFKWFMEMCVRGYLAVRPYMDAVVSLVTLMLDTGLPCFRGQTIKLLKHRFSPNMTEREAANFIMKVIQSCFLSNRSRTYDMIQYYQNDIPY

[17] = target: T1, EKC/KEOPS complex subunit TP53RK (Homo sapiens) (UniProt Q96S44); assay: Inhibition of PRPK in human HeLa cells lysate at 10 uM pre incubated for 15 mins followed by ADP acyl phosphate probe addition and measured after 10 mins by LC-MS/MS analysis relative to control; assay type: subcellular; conditions: time 25.0 min
T1 sequence (whole entry): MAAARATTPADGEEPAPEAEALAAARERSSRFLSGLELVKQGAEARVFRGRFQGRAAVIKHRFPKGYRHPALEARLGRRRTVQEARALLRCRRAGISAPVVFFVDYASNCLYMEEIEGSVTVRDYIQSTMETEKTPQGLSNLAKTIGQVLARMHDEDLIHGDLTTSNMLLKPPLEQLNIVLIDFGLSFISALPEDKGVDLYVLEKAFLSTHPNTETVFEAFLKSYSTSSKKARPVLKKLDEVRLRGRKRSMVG

[18] = target: Acylglycerol kinase, mitochondrial (Homo sapiens, UniProt Q53H12); assay: Inhibition of AGK in human HeLa cells lysate pre incubated for 15 mins followed by ATP acyl phosphate probe addition and measured after 10 mins by LC-MS/MS analysis; assay type: subcellular; procedure, shortened: as §1
Sequence of Acylglycerol kinase, mitochondrial (Q53H12 whole entry): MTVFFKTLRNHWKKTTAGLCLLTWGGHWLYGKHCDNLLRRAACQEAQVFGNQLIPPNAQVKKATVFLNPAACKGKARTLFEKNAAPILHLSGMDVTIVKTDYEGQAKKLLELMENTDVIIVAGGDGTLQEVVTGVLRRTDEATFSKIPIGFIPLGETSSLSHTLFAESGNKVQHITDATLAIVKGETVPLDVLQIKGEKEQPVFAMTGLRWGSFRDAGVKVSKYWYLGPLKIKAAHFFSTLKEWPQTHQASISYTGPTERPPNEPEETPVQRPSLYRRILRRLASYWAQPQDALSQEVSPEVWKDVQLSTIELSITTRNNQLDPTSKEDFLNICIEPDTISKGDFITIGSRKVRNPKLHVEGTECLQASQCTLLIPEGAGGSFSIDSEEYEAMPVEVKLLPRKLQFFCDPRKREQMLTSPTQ

[19] = target: T2, Phosphatidylinositol 5-phosphate 4-kinase type-2 gamma (Homo sapiens) (UniProt Q8TBX8); assay: Inhibition of PIP5K2C LIP1 site in human HeLa cells lysate at 10 uM pre incubated for 15 mins followed by ATP acyl phosphate probe addition and measured after 10 mins by LC-MS/MS analysis relative to control; assay type: subcellular; conditions: time 25.0 min
T2 sequence (whole entry): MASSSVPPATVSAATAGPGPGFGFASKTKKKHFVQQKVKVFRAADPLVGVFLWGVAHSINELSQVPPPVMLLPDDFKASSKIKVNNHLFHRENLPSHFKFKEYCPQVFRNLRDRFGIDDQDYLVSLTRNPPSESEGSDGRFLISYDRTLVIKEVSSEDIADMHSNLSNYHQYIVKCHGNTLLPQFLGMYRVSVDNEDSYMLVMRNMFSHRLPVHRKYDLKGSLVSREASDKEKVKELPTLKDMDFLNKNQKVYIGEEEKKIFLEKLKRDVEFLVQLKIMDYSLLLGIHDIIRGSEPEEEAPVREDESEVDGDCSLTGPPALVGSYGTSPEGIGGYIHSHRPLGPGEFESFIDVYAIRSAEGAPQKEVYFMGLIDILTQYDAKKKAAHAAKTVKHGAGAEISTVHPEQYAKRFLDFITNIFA

Sequence of Ribosomal protein S6 kinase beta-1 (P23443 whole entry, looked up): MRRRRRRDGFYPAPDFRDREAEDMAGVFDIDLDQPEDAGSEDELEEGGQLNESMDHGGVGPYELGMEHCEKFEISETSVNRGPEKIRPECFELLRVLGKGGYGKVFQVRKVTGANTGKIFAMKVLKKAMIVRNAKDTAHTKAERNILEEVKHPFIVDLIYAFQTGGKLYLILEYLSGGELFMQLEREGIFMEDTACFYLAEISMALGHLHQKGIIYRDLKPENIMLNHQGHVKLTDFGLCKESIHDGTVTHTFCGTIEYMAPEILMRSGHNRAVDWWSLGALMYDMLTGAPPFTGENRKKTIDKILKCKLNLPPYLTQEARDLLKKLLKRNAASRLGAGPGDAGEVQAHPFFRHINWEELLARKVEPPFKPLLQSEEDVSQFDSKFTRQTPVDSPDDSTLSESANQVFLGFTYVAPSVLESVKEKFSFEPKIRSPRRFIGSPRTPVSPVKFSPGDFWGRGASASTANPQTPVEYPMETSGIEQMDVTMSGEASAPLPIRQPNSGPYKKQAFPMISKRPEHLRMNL

**Q.** With `CCOc1cc(N2CCC(O)CC2)ccc1Nc1ncc2c(n1)N(C)c1ccccc1C(=O)N2C` as the molecule, how does the inhibition [1] read?
**A.** Its inhibition is 7%.

**Q.** What about the IC50 [2] of the same molecule?
**A.** The IC50 was > 50 µM.

**Q.** And the inhibition at 2 µM [3]?
**A.** Its inhibition at 2 µM is 12.7%.

**Q.** What about the inhibition [4] of the same molecule?
**A.** Its inhibition is -5%.

**Q.** What about the inhibition at 2 µM [5] of the same molecule?
**A.** The inhibition at 2 µM was -4.6%.

**Q.** What about the IC50 [6] of the same molecule?
**A.** The IC50 was > 50 µM.

**Q.** And the inhibition at 10 µM [7]?
**A.** Its inhibition at 10 µM is -68.3%.

**Q.** What about the inhibition at 2 µM [8] of the same molecule?
**A.** The inhibition at 2 µM was -29.7%.

**Q.** What about the inhibition at 50 µM [9] of the same molecule?
**A.** The inhibition at 50 µM was -8.7%.

**Q.** And the IC50 [10]?
**A.** Its IC50 is > 50 µM.

**Q.** And the IC50 [11]?
**A.** Its IC50 is > 50 µM.

**Q.** And the inhibition at 10 µM [12]?
**A.** The inhibition at 10 µM was -0.9%.

**Q.** What about the IC50 [13] of the same molecule?
**A.** Its IC50 is > 50 µM.

**Q.** What about the inhibition (Activated CDC42 kinase 1) of the same molecule?
**A.** Its inhibition is 24.4%.

**Q.** What about the IC50 [14] of the same molecule?
**A.** The IC50 was > 50 µM.

**Q.** And the inhibition [15]?
**A.** The inhibition was 37.2%.

**Q.** What about the IC50 [16] of the same molecule?
**A.** Its IC50 is 36 µM.

**Q.** And the inhibition [17]?
**A.** The inhibition was 13.5%.

**Q.** What about the IC50 [18] of the same molecule?
**A.** Its IC50 is > 50 µM.

**Q.** And the inhibition [19]?
**A.** The inhibition was -1.3%.

Reference: ChEMBL document CHEMBL5661979, “Pharmacological inhibition of BMK1 suppresses tumor growth through promyelocytic leukemia protein” (Cancer Cell, 2010)
